Positions count from the first letter of the chain named. Where two headings read alike, the source gives them in different places.
Assays:
EphA3 kinase domain = settings: juxtamembrane peptide, ref [20], cited from earlier work
[1] = target: T1, EphA3 kinase domain (wild-type) (Homo sapiens, UniProt P29320); experiment: ADP-Quest kinase assay, wild-type EphA3 kinase domain; type: biochemical; settings: for kcat/Km / kcat: 200 µM ATP, room temperature, ADP-Quest; for kcat: ± SD from two independent experiments, in duplicate
T1 sequence (P29320 621-882 limits assumed): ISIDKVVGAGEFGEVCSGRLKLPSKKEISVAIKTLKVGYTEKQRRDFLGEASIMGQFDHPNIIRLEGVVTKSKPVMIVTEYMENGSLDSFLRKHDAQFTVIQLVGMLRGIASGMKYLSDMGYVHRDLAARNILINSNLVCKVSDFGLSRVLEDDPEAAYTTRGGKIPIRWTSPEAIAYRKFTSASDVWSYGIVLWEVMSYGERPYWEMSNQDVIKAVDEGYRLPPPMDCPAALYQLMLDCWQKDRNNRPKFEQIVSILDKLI
Summary of the method: (§1)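 EphA3 kinase domain, wild-type or point mutant made by site-directed mutagenesis, expressed in E. coli BL21 Gold (DE3). His-tag purified, thrombin-cleaved, gel-filtered, then autophosphorylated with 10 mM each ATP and MgCl2; free nucleotide removed by anion exchange. ADP-Quest fluorescence (ex 530/em 590 nm) at room temperature. Peptide 1–4000 µM, ATP 200 µM, enzyme 10 nM–5 µM. Duplicates, background-ADP corrected. Km/Vmax from Michaelis–Menten fit; SD from two independent experiments.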

EphB3 = target: T2, EphB3 (Homo sapiens, UniProt P54753); experiment: Isoform specificity of EPHOPT, EphB3; type: biochemical; settings: in words
T2 sequence (P54753 633-896 limits assumed): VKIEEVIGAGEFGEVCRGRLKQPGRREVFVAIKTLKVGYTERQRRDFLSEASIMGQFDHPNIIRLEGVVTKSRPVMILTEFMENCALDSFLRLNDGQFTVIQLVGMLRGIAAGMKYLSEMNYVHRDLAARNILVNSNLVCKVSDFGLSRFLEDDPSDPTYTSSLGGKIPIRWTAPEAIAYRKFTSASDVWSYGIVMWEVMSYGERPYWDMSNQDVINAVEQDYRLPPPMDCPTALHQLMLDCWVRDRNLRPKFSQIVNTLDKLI
Summary of the method: (§2)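 Each kinase prepared by target. EphA5, EphA7 and EphB3 were autophosphorylated with 10 mM each ATP and MgCl2, then freed of nucleotide by anion exchange. EphB2 and EphB4 were bought in active form and used unmodified. ADP-Quest fluorescence read-out (ex 530/em 590 nm) at room temperature. Peptide substrate 1–4000 µM, ATP 200 µM, enzyme 10 nM–5 µM. Duplicates, background-corrected. Kinetic constants from Michaelis–Menten fit.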

EphA7 = target: T3, EphA7 (Homo sapiens, UniProt Q15375); experiment: Isoform specificity of EPHOPT, EphA7; type: biochemical; settings: in words; EphA7, non-arginine at position 782
T3 sequence (Q15375 633-894 limits assumed): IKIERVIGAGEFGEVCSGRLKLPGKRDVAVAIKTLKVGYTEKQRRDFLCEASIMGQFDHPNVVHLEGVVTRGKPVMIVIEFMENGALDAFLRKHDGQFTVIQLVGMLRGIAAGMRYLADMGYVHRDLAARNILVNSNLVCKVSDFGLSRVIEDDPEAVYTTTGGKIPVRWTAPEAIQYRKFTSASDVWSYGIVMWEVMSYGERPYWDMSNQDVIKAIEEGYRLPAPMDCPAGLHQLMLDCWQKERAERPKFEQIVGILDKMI
Summary of the method: as §2

[2] = Aqueous solubility of peptide; type: physicochemical; settings: aqueous buffer
[3] = test system: EphA5, EphA7, EphB3, EphB4, EphB2 (relative to EphA3); experiment: Isoform specificity of EPHOPT, other EPH kinase domains; type: biochemical
Summary of the method: as §2

EphB4 = target: T4, EphB4 (Homo sapiens, UniProt P54760); experiment: Isoform specificity of EPHOPT, EphB4; type: biochemical; settings: in words; EphB4, non-arginine at position 782
T4 sequence (P54760 615-899 limits assumed): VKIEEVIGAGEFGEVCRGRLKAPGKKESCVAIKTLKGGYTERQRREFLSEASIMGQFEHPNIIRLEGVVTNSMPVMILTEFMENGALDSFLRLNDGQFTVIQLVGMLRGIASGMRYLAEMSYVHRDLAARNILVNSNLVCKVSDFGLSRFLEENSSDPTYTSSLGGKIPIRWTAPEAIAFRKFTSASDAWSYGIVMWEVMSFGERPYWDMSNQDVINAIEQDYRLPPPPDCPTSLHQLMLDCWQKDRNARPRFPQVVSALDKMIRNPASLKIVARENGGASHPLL
Summary of the method: as §2

EphA3(N830A) = target: T5, EphA3(N830A) (Homo sapiens, UniProt P29320, N830A); experiment: ADP-Quest kinase assay, EphA3 N830A mutant; type: biochemical; settings: for kcat/Km / Km / kcat: 200 µM ATP, room temperature, ADP-Quest; for Km / kcat: peptide 1 to 4000 µM, ± SD from two independent experiments, in duplicate
T5 sequence (P29320 621-882 N830A limits assumed): T1 sequence (P29320 621-882 limits assumed) with N210A
Summary of the method: as §1

EphA3(K785E) = target: T6, EphA3(K785E) (Homo sapiens, UniProt P29320, K785E); experiment: ADP-Quest kinase assay, EphA3 K785E mutant; type: biochemical
T6 sequence (P29320 577-947 K785E limits assumed): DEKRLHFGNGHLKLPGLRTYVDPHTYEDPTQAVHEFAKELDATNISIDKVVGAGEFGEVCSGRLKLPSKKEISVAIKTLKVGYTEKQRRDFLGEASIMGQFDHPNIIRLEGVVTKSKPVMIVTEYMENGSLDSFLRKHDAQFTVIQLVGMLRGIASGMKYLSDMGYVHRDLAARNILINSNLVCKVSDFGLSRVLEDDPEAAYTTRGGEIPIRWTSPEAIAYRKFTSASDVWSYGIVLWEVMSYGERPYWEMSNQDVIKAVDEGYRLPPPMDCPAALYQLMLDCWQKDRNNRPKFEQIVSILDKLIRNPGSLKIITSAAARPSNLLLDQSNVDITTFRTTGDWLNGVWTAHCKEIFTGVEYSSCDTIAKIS
Summary of the method: as §1

EphB2 = target: T7, EphB2 (Homo sapiens, UniProt P29323); experiment: Isoform specificity of EPHOPT, EphB2; type: biochemical; settings: in words; EphB2, non-arginine at position 782
T7 sequence (P29323 621-884 limits assumed): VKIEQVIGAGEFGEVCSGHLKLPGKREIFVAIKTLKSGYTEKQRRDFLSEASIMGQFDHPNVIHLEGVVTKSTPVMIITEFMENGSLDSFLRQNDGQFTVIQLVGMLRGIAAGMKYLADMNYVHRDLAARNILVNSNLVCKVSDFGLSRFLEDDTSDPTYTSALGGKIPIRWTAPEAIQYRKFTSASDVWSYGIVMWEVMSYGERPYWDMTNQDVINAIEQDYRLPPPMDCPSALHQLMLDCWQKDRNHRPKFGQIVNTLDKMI
Summary of the method: as §2

[4] = EphA3(N830A) relative to wild-type
[5] = relative to juxtamembrane peptide
[6] = EphA3(K785E), 200 µM ATP, room temperature, ADP-Quest, ± SD from two independent experiments, in duplicate
[7] = EphA3 K785E mutant, 200 µM ATP, room temperature, ADP-Quest
[8] = EphA3 K785E mutant, peptide 1 to 4000 µM, 200 µM ATP, room temperature, ADP-Quest, ± SD from two independent experiments, in duplicate

D^598PHTYEDPTQ^606 [juxtamembrane EphA3 peptide]
Km (EphA3 kinase domain; EphA3 kinase domain): 1000 ± 20 µM
catalytic efficiency (EphA3 kinase domain; EphA3 kinase domain): 200 min⁻¹ mM⁻¹
kcat (EphA3 kinase domain; EphA3 kinase domain): 199 ± 9 min⁻¹
kcat (EphA3 kinase domain; quoted for comparison with EPHOPT): 199 per minute

KQWDNYEKIW [OPTYK]
kcat/Km [1]: 34270 M⁻¹ s⁻¹
kcat ([1]; peptide 1 to 4000 µM): 220 ± 27 min⁻¹

KQWDNYEpYIW [EPHOPT]
catalytic efficiency of EphB3 relative to EphA5 (EphB3): nearly as efficient as EphA5
substrate affinity at EphB3 relative to EphA3 (EphB3): nearly identical substrate affinity as EphA3
catalytic efficiency (EphA7) (EphA7): lower catalytic efficiencies
solubility [2]: ≥ 100000 µM
rank order of catalytic efficiency across isoforms ([3]; EphA3 and five other EPH kinases, Supplemental Table S2): EphA3>EphA5≅EphB3>>EphA7≅EphB4>>EphB2
selectivity for EphA3 over other EPH kinases ([3]; in words): mildly to strongly selective for EphA3
catalytic efficiency (EphB4) (EphB4): lower catalytic efficiencies
decrease in catalytic efficiency (EphA3(N830A); [4]): more than one order of magnitude decrease
decrease in kcat/Km (EphA3(N830A); [4]): 56 -fold
kcat/Km (EphA3(N830A); EphA3(N830A)): 0.835 µM/min
kcat/Km (EphA3(N830A); EphA3 N830A mutant): 13900 M⁻¹ s⁻¹
Km (EphA3(N830A); EphA3 N830A mutant): 39.5 ± 0.7 µM
kcat (EphA3(N830A); EphA3 N830A mutant): 0.55 ± 0.0233 s⁻¹
kcat/Km [1]: 787030 M⁻¹ s⁻¹
kcat [1]: 850 ± 44 per minute
kcat ([1]; peptide 1 to 4000 µM): 850 ± 44 min⁻¹
drop in Km [1, 5]: almost two orders of magnitude
increase in catalytic efficiency [1, 5]: over 200 -fold
increase in kcat [1, 5]: 4 -fold
decrease in catalytic efficiency (EphA3(K785E); EphA3(K785E) relative to wild-type): 260 -fold
negative effect on Km (EphA3(K785E); EphA3(K785E) relative to wild-type enzyme): about an order of magnitude
kcat (EphA3(K785E); [6]): 0.567 ± 0.012 s⁻¹
kcat/Km (EphA3(K785E); [7]): 3020 M⁻¹ s⁻¹
Km (EphA3(K785E); [8]): 188 ± 64 µM
kcat (EphA3(K785E); [8]): 0.567 ± 0.012 s⁻¹
catalytic efficiency (EphB2) (EphB2): lower catalytic efficiencies

KQWDNYEFIW [OPTYF]
weaker affinity (relative to EPHOPT) (EphA3(N830A); EphA3(N830A), OPTYF versus EPHOPT): 5 -fold
kcat/Km (EphA3(N830A); EphA3 N830A mutant): 3280 M⁻¹ s⁻¹
Km (EphA3(N830A); EphA3 N830A mutant): 152 ± 35 µM
kcat (EphA3(N830A); EphA3 N830A mutant): 0.5 ± 0.0233 s⁻¹
kcat/Km [1]: 233880 M⁻¹ s⁻¹
kcat [1]: 421 ± 30 min⁻¹
kcat ([1]; peptide 1 to 4000 µM): 421 ± 30 min⁻¹
relative change in Km ([1]; relative to EPHOPT): ~ 2 -fold
relative change in kcat ([1]; relative to EPHOPT): ~ 2 -fold
kcat/Km (EphA3(K785E); EphA3(K785E), 200 µM ATP, room temperature, ADP-Quest): 0.155 µM/min
kcat (EphA3(K785E); [6]): 0.383 ± 0.13 s⁻¹
kcat/Km (EphA3(K785E); [7]): 2580 M⁻¹ s⁻¹
kcat (EphA3(K785E); [8]): 0.383 ± 0.13 s⁻¹

Reference: paper PMC2865185 (The FEBS journal, 2009)
